The values below come from PMC3377097 (EMBO Molecular Medicine, 2011).

Series [1] addresses human isoQC (Homo sapiens, UniProt Q9NXS2). Kind of series: isoQC inhibition, Ki-values at pH 8. Type of series: biochemical.
Series [2] has as its target murine QC (Mus musculus, UniProt Q9CYK2). Kind of series: QC inhibition, Ki-values at pH 8. Type of series: biochemical.
Series [3] addresses murine isoQC (Mus musculus, UniProt Q8BH73). Kind of series: isoQC inhibition, Ki-values at pH 8. The class given is biochemical.
The test system of series [4] is C57BL/6J mice. The series is described as follows: Thioglycollate-induced peritonitis. The class given is in vivo. The note with it: oral gavage; for level of ICAM1 and CCR2: cells of the peritoneal lavage.
Series [5] concerns ApoE3*Leiden mice. The series is described as follows: Cuff-induced accelerated atherosclerosis. The class given is in vivo.
The subject of series [6] is models of Alzheimer's disease. The note with it: high doses for up to 6 months ref Schilling et al, 2008; cited from earlier work.
For series [7], the system named is LPS-stimulated primary murine glia cells. Kind of series: total-CCL2 and pE1-CCL2 ELISA of LPS-stimulated primary glia cells. The class given is cell-based. The settings on record: varying doses.
Series [8] has as its system LPS-stimulated primary glia cells. Kind of series: CCL2 gene expression. The settings on record: doses of 0.625 and 2.5 µM. Type of series: cell-based, murine. Summed up: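 Primary glia came from newborn C57BL/6J pups at postnatal day 1. Brains were triturated, strained at 100 and 40 µm, and 6 × 10^5 cells were seeded on poly-L-lysine in DMEM/F12 with 5% FBS and 0.05% gentamicin at 37°C and 5% CO2. Medium was renewed at day 7, and cells (about 85% astrocytes, 15% microglia) were used 12 days after seeding. After LPS stimulation, RNA went to random-primed cDNA and SYBR Green qPCR (comparative quantitation), n = 3–4, ANOVA/Tukey.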

Series [9] relates to LPS-stimulated THP-1 cells. The series is described as follows: CCL2 expression in LPS-stimulated THP-1 cells. Type of series: cell-based, human. The note with it: increasing concentrations.
Series [10] deals with murine primary macrophages. Kind of series: pE1-CCL2 secreted from LPS-stimulated primary macrophages. The class given is cell-based. Summed up: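 Blood was drawn by cardiac puncture into heparin from isoflurane-anaesthetised (2%) mice. PBMCs were separated on an LSM 1077 gradient, grown overnight, and adherent cells were detached with accutase and plated at 1 × 10^5 cells/well. Cells were stimulated with 1 µg/ml LPS (E. coli O55:B5) for 24 h. Medium pE1-CCL2 was measured by ELISA with 50 ng/well rabbit anti-mJE capture (coated 4–7 days, 4°C), read at 450 nm minus 550 nm.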

Series [11] concerns human primary macrophages. The series is described as follows: pE1-CCL2 secreted from LPS-stimulated primary macrophages. The class given is cell-based. Summed up: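 Human PBMCs were separated on an LSM 1077 density gradient and grown overnight at 37°C and 5% CO2. Adherent monocytes/macrophages were detached with accutase, plated at 1 × 10^5 cells/well and stimulated with 1 µg/ml LPS (E. coli O55:B5) for 24 h. Medium pE1-CCL2 was measured by sandwich ELISA: capture with 25 ng/well goat anti-hMCP-1 (overnight, 4°C), samples 2 h at room temperature, TMB read at 450 nm minus 550 nm.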

In series [12] the test system is THP-1 cells. Kind of series: TransWell chemotaxis assay. The class given is cell-based, human. The settings on record: THP-1 monocytes, 2 h migration. A digest of the protocol:
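THP-1 cells were grown in RPMI with 10% FBS and 50 µg/ml gentamicin at 37°C and 5% CO2, with mycoplasma checks. Cells at 1 × 10^6 per 100 µl RPMI1640 went into the upper chamber of 5 µm-pore TransWells, with chemoattractant below and serum-free RPMI as negative control. After 2 h at 37°C, 70 mM EDTA released bound cells (15 min, 37°C). Migrated cells were counted by cell counter or by FACS against 5000 Trucount beads.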

Series [13] has as its target human recombinant DP4 (Homo sapiens, UniProt P27487). Kind of series: Degradation of MCPs by DP4. Type of series: biochemical. The note with it: for N-terminal truncation by recombinant human DP4: 10 µg/ml in 25 mM Tris/HCl pH 7.6; for truncation by DP4: mature state bearing a pE-residue. A digest of the protocol: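 Recombinant CCL2, CCL7, CCL8 and CCL13 (Gln- and pGlu-forms) were either pre-incubated with recombinant human QC (0.6 µg/ml) for 2 h at 30°C and then incubated with recombinant human DP4, or incubated with DP4 alone. Truncation products were read by linear-mode MALDI-TOF-MS in positive ion mode over 2000–20,000 amu, summing at least 6 × 100 laser pulses.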

Series [14] is described as follows: Degradation of CCL2 in human plasma. The class given is in vitro ADME. The note with it: incubation with human plasma. A digest of the protocol:
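CCL2(Q1-76) was incubated with human plasma, either directly or after pre-incubation with recombinant human QC. N-terminal cleavage products were read by linear-mode MALDI-TOF-MS in positive ion mode over 2000–20,000 amu, calibrated with insulin and myoglobin. Each spectrum sums at least 6 × 100 laser pulses.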

For series [15], the target named is CCR2 (Homo sapiens, UniProt P41597). The series is described as follows: CCR2 receptor internalization assay. Type of series: cell-based. The note with it: human THP-1 monocytes, 45 min at 37°C, FACS. A digest of the protocol:
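THP-1 cells were maintained in RPMI with 10% FBS and 50 µg/ml gentamicin at 37°C, 5% CO2, and checked for mycoplasma. 6 × 10^5 cells were exposed in serum-free RPMI 1640 to N-terminal CCL2 variant ligands, then harvested into cold PBS. They were Fc-blocked for 10 min at 4°C and stained 30 min at 4°C with PE anti-CCR2 or IgG2B isotype control. After a PBS wash, they were analysed by flow cytometry.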

Setting [16] is: 2 days after surgery, drinking water 2.4 mg/ml.

human recombinant DP4, sequence (P27487 whole entry, the tested form may be a part): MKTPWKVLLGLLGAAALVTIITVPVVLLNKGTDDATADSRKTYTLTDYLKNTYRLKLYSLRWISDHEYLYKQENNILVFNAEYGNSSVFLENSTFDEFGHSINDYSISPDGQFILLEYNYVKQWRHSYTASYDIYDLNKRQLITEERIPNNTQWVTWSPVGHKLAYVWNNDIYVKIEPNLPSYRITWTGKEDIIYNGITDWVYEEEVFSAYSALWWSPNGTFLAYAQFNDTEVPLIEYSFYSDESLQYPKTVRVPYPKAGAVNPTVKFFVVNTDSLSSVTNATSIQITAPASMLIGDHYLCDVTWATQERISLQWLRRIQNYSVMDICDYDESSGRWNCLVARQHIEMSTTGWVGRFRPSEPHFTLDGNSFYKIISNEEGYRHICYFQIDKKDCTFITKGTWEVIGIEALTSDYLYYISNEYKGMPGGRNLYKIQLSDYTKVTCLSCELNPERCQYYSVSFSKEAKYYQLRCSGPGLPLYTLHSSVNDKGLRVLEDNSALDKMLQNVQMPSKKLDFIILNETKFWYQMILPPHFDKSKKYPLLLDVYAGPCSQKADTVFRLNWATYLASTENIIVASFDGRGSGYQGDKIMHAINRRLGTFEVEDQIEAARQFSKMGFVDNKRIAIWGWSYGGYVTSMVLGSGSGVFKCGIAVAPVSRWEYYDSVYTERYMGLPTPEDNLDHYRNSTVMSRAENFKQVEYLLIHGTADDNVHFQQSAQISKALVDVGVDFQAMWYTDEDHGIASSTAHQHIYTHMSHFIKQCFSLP
murine isoQC, sequence (Q8BH73 whole entry): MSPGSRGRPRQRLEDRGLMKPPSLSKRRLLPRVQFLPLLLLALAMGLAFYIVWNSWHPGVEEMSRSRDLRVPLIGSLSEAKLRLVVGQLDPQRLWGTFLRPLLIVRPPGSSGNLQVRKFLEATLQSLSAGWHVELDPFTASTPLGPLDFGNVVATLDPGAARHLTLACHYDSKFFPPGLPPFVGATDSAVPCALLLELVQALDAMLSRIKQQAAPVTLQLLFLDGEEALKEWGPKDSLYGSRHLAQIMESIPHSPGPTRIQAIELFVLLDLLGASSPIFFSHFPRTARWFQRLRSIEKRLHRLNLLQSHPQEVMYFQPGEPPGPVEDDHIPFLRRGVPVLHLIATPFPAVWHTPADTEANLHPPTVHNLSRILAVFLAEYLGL
human isoQC, sequence (Q9NXS2 whole entry): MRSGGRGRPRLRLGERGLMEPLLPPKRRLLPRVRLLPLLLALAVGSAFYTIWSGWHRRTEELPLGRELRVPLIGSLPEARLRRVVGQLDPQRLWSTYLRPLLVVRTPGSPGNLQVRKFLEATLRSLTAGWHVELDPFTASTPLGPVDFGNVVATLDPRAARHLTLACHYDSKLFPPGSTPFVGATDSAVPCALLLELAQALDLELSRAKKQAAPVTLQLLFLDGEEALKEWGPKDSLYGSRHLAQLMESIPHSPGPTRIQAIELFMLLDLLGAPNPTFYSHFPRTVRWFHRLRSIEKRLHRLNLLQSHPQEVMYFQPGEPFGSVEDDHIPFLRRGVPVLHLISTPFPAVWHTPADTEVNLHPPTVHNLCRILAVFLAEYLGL
CCR2, sequence (P41597 whole entry): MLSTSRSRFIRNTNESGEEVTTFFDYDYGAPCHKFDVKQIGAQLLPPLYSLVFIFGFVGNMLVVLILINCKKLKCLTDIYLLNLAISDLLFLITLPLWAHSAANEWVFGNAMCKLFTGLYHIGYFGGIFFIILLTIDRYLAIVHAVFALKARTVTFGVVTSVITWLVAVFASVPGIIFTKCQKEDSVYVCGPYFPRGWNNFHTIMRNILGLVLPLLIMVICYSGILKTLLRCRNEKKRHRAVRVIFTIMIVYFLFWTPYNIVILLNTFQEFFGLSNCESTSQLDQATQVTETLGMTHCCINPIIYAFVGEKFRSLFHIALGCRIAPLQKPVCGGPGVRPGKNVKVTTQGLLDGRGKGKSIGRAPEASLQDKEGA
murine QC, sequence (Q9CYK2 36-362): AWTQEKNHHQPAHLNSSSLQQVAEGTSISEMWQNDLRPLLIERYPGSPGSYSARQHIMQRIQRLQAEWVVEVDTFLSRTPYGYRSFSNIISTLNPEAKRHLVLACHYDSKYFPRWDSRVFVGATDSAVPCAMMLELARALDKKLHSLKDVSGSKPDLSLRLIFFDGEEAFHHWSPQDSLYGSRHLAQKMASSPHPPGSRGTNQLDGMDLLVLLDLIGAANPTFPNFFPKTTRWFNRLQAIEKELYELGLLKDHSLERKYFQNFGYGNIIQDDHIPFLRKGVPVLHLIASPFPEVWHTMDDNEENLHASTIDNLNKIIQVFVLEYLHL

On to `COc1ccc(NC(=S)NCCCn2ccnc2)cc1OC` [PQ50, 1-(3-(1H-Imidazol-1-yl)propyl)-3-(3,4-dimethoxyphenyl)thiourea], for which the Ki (usually a measure of affinity in units of concentration, obtained from inhibition or displacement) in series [1] stood at 236 nM. Also, the Ki in series [2] came out at 170 nM. In series [3], the affinity corresponds to a Ki of 246 nM. In series [4], the “gene expression of CCL2, CCL7, IL-6 and TNF-alpha in cells of the peritoneal lavage” value was “without changing”; the “number of monocytes after stimulation with thioglycollate” value is “reduced the number of monocytes”; the “level of ICAM1 and CCR2” value is listed as “unchanged”. Further, in series [5] (2 weeks after surgery), the “area of the media” value is listed as “reduced” and the “total area within the outer diameter of the vessel segment, area of the interna, number of foam cells” value is “did not affect”. In series [5] (2 weeks after surgery, treated vs untreated), the CCL2-immunopositive area result is given as “did not differ”. Also, in [5] (setting [16]), the “reduction of monocytes at the cuffed vessel segments” value is 67% and the “reduction of total adhering cells at the cuffed vessel segments” value stood at 45%. In addition, in series [6], the toxicity entry is “without overt signs of toxicity”.
In the case of `CCCOc1ccc(C2C(=O)NC(=O)N2c2ccc3[nH]cnc3c2)cc1` (centres unmarked) [PQ529, 1-(1H-benzo[d]imidazol-5-yl) -5-(4-propoxyphenyl) imidazolidine-2,4-dione], the “concentration of pE^1-CCL2” value in series [7] was “decreased the concentration of pE^1-CCL2 dose-dependently”. The “CCL2 mRNA” value in series [8] is reported as “slight but significant increase”. Also, the CCL2 expression result in series [9] is given as “did not show an effect”. Also, in series [10], the “pE^1-CCL2 secreted” value is recorded as “reduced”. Besides, the “pE^1-CCL2 secreted” value in [11] is reported as “reduced”. In addition, in series [4], the “gene expression of CCL2, CCL7, IL-6 and TNF-alpha in cells of the peritoneal lavage” value is “without changing”; the “number of monocytes after stimulation with thioglycollate” value is “reduced the number of monocytes”; the “level of ICAM1 and CCR2” value is listed as “unchanged”.
As to “CCL2(D^3-76): DP4-cleavage product of CCL2”, the “monocyte attraction (chemotaxis)” value in series [12] is on record as “shift to higher concentrations needed to elicit chemotaxis”.
For “CCL2(Q^1-76): recombinant human CCL2 possessing an N-terminal glutaminyl residue (immature form)”, in series [13], the “N-terminal truncation by recombinant human DP4” value was “susceptible to cleavage”.
On to “CCL2(pE^1-76): mature human CCL2 with N-terminal pyroglutamate residue”, for which, in series [13], the “N-terminal truncation by recombinant human DP4” value was “prevented N-terminal truncation”. The “N-terminal degradation in human plasma” value in [14] was “completely resistant to cleavage”. In series [15], the CCR2 internalization result is on record as “most potent”. For the same molecule, in series [12], the “monocyte attraction (chemotaxis)” value is on record as “highest efficacy”.
Regarding “CCL7: recombinant human CCL7, MCP family member”, the “truncation by DP4” value in [13] is “protected against truncation”.
Same read-out and setting: then “CCL13: recombinant human CCL13, MCP family member”, with “protected against truncation”.

B1: CCL8: recombinant human CCL8 (MCP-2) (protein, UniProt P80075 24-99, looked up)
C-C motif chemokine 8: QPDSVSIPITCCFNVINRKIPIQRLESYTRITNIQCPKEAVIFKTKRGKEVCADPKERWVRDSMKHLDQIFQNLKP
B1: the “truncation by DP4” value in series [13] is “protected against truncation”.
